From PubChem BioAssay
Apaf-1 act: human Apaf-1 activation; O14727; Apaf-1 apoptosome caspase-3 activation, DEVD-Rh110 fluorescence; active compounds read low; activity change, negative = activation, % at 20 µM; 330,000 compounds, 0.31% hits; AID 489031;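 active = activity change at or below -40% at 20 µM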
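Material: reconstituted apoptosome of Apaf-1, cytochrome c, caspase-9, procaspase-3; times: 30 min preincubation, 50 min reaction, room temperature; measured by: fluorescence, 540 nm emission, 480 nm excitation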
Rh110 interf act: interferes with Rh110 fluorescence, flagging false Apaf-1 activators. Rh110 fluorescence interference, quenched caspase reaction, Ex480/Em540. 980 tested, under 10 active. shares compounds with Apaf-1 act. fluorescence interference (activity change), % at 20 µM, hits read low;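 active = mean activity change at or below -40% when tested at 20 µM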
Apaf-1 act conf2: confirmation of human Apaf-1 activators; 980 compounds, 5% hits; shares compounds with Apaf-1 act; activity change, negative = activation, % at 20 µM; reconstituted apoptosome caspase-3 activity, DEVD-Rh110 fluorescence; active compounds read low;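 active = mean activity change at or below -40%, meaning activation of 40% or more, at 20 µM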
Starred values were filed as active, the others as inactive. Only a sample is shown.

For Cc1noc(/C=C/c2cccs2)c1S(=O)(=O)N1CCC(C(=O)NCCCN2CCC(C)CC2)CC1 the results were Apaf-1 act 40.
COc1ccc(C(=O)c2ccc3oc(-c4ccc(OC)cc4)c(C#CCCO)c3c2)cc1 was read as Apaf-1 act -65*, Rh110 interf act 10 and Apaf-1 act conf2 -16.
`CCS(=O)(=O)NCCc1csc(C)n1` gave Apaf-1 act -484*, Rh110 interf act 8 and Apaf-1 act conf2 12.
CCC(CO)Oc1cc(NCc2ccc(F)cc2)c2ncn(C(C)C)c2c1 (centres undefined) was read as Apaf-1 act 43.
For O=C1C(Nc2cccc(O)c2)=C(N2CCCCC2)C(=O)c2ccccc21 the results were Apaf-1 act 88.
Screening Cc1cccc(C)c1OCc1cc(C(=O)NCC2CCCCC2)no1 returned Apaf-1 act -57*, Rh110 interf act 2 and Apaf-1 act conf2 13.
For Cc1cc(SCC2=NNC(=O)C2)c(Cl)cc1Cl the results were Apaf-1 act 47.
CC(=O)N(/N=C1\Sc2ccccc2C1=O)c1cccc(C)c1 was read as Apaf-1 act 86.
For COc1ccc(C(=O)COC(=O)CCCN=C2NS(=O)(=O)c3ccccc32)c(OC)c1 the results were Apaf-1 act 51.
`CCCCCc1ccc(OCCCC[n+]2ccc(C)cc2)c(CCCCC)c1` gave Apaf-1 act 56.
`Cc1ccc(C(=O)NC2(O)C(=O)c3ccccc3C2=O)cc1C` gave Apaf-1 act 97.
`CS(=O)(=O)N(CC(=O)N1CCc2ccccc2C1)c1cccc(Br)c1` gave Apaf-1 act -258*, Rh110 interf act 2 and Apaf-1 act conf2 14.
CCOC(=O)c1c(N)n(CCOC(=O)c2cccs2)c2nc3ccccc3nc12 was read as Apaf-1 act 95.
Screening CCC(CO)Oc1cc(NCc2ccc(C)cc2)c2ncn(C(C)C)c2c1 (centres undefined) returned Apaf-1 act 41.
`CC(C)c1c(Cl)c(O)c(-c2ccccc2)c(=O)n1-c1ccc(F)cc1` gave Apaf-1 act -40*, Rh110 interf act -6 and Apaf-1 act conf2 12.
For Cc1oc2c(c1C(=O)NCc1cccnc1)C(=O)c1ccccc1C2=O the results were Apaf-1 act 86.
COC1=CC(=O)c2ccccc2C1=O was read as Apaf-1 act 79.
`COc1ccc(CN2C(=O)Cc3c2nc(N)c2c(N)nc(N4CCOCC4)c(C#N)c32)cc1` gave Apaf-1 act 86.
Cc1cc(O)c(C(C)C)cc1N=Cc1cc([N+](=O)[O-])ccc1O was read as Apaf-1 act 44.
Nc1cccnc1Sc1cccc(Cl)c1 was read as Apaf-1 act 76.
Screening Nc1c(C(=O)NCCN2CCOCC2)c2nc3ccccc3nc2n1CCc1ccccc1F returned Apaf-1 act 43.
Screening C=CC(=O)Nc1ccc(N(C)c2ccnc(Nc3ccc(N4CCN(C)CC4)cc3)n2)cc1 returned Apaf-1 act 62.
Screening COc1cc(OC)c2c(-c3cccc(-c4ccc(CO)cc4)c3)cc(=O)oc2c1 returned Apaf-1 act 42.
For CC(C)C[C@@H]1CN=C(N)N1C[C@@H]1CCCN1C[C@@H](C(C)C)N1C[C@@H](Cc2ccccc2)N(CCc2ccc(Cl)c(Cl)c2)C1=N the results were Apaf-1 act 63.
For O=C(Cc1ccccc1Cl)NC1(O)C(=O)c2ccccc2C1=O the results were Apaf-1 act 89.
CC(=O)c1ccc(-n2ccc(=O)cc2)cc1 was read as Apaf-1 act -494*, Rh110 interf act 11 and Apaf-1 act conf2 11.
Screening CCCCc1cc(=O)oc2cc(OCC(=O)NCCN3CCOCC3)c(Cl)cc12 returned Apaf-1 act 61.
CCN(CC)c1ccc(/C=C2/C(=O)N(c3ccc([N+](=O)[O-])cc3)N=C2N2CCOCC2)cc1 was read as Apaf-1 act 56.
For O=C(c1ccc2nc(-c3ccco3)c(-c3ccco3)nc2c1)N1CCN(c2ncccn2)CC1 the results were Apaf-1 act 57.
`O=C(Nc1ccncc1)c1cc(-c2cccc(Br)c2)nc2ccccc12` gave Apaf-1 act 47.
For C#CCOCCOCCOCCNc1nc(N2CCN(C(=O)[C@H](Cc3ccc(O)cc3)n3cc([C@@H](N)C(C)CC)nn3)CC2)nc(N2CCN(C(=O)[C@H](Cc3cc4ccccc4[nH]3)n3cc([C@@H](N)Cc4ccc(O)cc4)nn3)CC2)n1 (some centres undefined) the results were Apaf-1 act 56.
For COCCCn1c(=O)c2sccc2n(Cc2ccccc2C)c1=O the results were Apaf-1 act 60.
`COc1ccc(-n2nc(C(=O)NCC(=O)NC3CCCC(C)C3C)c3ccccc3c2=O)cc1` (centres undefined) gave Apaf-1 act 51.
For COC(=O)c1ccccc1S(=O)(=O)N1CCC(C(=O)N2CCC2)CC1 the results were Apaf-1 act 55.
Cc1cccc(CNc2ncnc3ccc(-c4ccc5c(c4)OCCO5)cc23)c1 was read as Apaf-1 act 42.
`C#CCOCCOCCOCCNc1nc(N2CCN(C(=O)C([C@@H](C)O)n3cc([C@@H](N)CCCCN)nn3)CC2)nc(N2CCN(C(=O)[C@H](CCCN=C(N)N)n3cc(C(N)[C@@H](C)CC)nn3)CC2)n1` (some centres undefined) gave Apaf-1 act 46.
`Cc1cc(NC(=O)CCC(=O)N(CC(=O)NCC2CCCO2)Cc2ccc(F)cc2)no1` (centres undefined) gave Apaf-1 act -45*, Rh110 interf act -2 and Apaf-1 act conf2 2.
`CCC1Oc2ccccc2N(CC(=O)NC2CCCCC2C)C1=O` (centres undefined) gave Apaf-1 act -224*, Rh110 interf act 7 and Apaf-1 act conf2 15.
For Cc1c(CCC(C)C)c(=O)n2c([nH]c3ccccc32)c1C#N the results were Apaf-1 act 60.
Screening COc1cccc(CNc2cccc3cccnc23)c1O returned Apaf-1 act 71.
Screening CN(C)c1ccc(C(=S)N2CCCCC2)cc1 returned Apaf-1 act -335*, Rh110 interf act -3 and Apaf-1 act conf2 2.
`Cc1nc(SCc2ccccc2)c2oc3ccccc3c2n1` gave Apaf-1 act -159*, Rh110 interf act 16 and Apaf-1 act conf2 13.
For Cc1ccc(NC(=O)CNCc2ccccc2)cc1Br the results were Apaf-1 act -48*, Rh110 interf act 11 and Apaf-1 act conf2 -9.
CCc1cc2c(nc1CC)CCN(CC/C(C)=N/OC[C@H]1O[C@H](c3ccccc3)C=C[C@@H]1Oc1ccc(OC)cc1)C2 was read as Apaf-1 act 43.
For CN(Cc1ccc(F)cc1)C(=O)CNC(=O)c1cccs1 the results were Apaf-1 act 56.
Screening C=CCn1c(SCC(=O)Nc2sccc2C(N)=O)nc2sc(CC)cc2c1=O returned Apaf-1 act 42.
Screening Cc1ccc(-n2nc3ccc(N)cc3n2)c(C)c1 returned Apaf-1 act 68.
